For 19 compounds, ED50, IC50 and Pupil size results are on record in ChEMBL document CHEMBL1123213, “Neuroleptic activity of chiral trans-hexahydro-gamma-carbolines” (J Med Chem, 1986).

The test system of test [1] is Rattus norvegicus. Kind of test: Antagonistic activity against amphetamine-induced stereotypy in rats; (5 mg/kg administered ip 1 hr after the test compound). It is filed as functional. An outline of the steps:
(§1)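 Rats housed singly in covered compartments, briefly acclimated, then dosed sc in groups of five at doses spaced 0.5 log unit (1, 3.2, 10, 32 mg/kg). d-Amphetamine sulfate 5 mg/kg ip given 1, 5 and 24 h later. Behaviour scored on a six-point scale 1 h after each challenge. ED50 by linear regression or by inspection; no fiducial limits.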

Test [2] deals with Dopamine receptor. As to the kind of experiment: Inhibition of [3H]spiroperidol (0.5 nM) binding to dopamine receptor from rat striatal membrane.
Test [3] deals with Rattus norvegicus. As to the kind of experiment: Compound was tested for the antagonistic activity against amphetamine-induced stereotypy in rats; (5 mg/kg administered ip 24 hr after the test compound). In kind it is functional. An outline of the steps: as §1
For test [4], the system named is Rattus norvegicus. Kind of test: Compound was tested for the antagonistic activity against amphetamine-induced stereotypy in rats; (5 mg/kg administered ip 5 hr after the test compound). It is filed as functional. A digest of the protocol:
as §1

Test [5] concerns Rattus norvegicus. Kind of test: Compound was tested for the antagonistic activity against amphetamine-induced stereotypy in rats; (5 mg/kg administered ip 24 hr after the test compound). It is filed as functional. An outline of the steps:
as §1

Test [6] concerns Mus musculus. As to the kind of experiment: Compound was tested for the anticholinergic activity against tetrabenazine-treated mice; activity expressed as the pupil size at the dose of 32 mg/kg sc. In kind it is functional. The settings on record: route subcutaneous.
Test [7] relates to Rattus norvegicus. Kind of test: Compound was tested for the antagonistic activity against amphetamine-induced stereotypy in rats; (5 mg/kg administered ip 5 hr after the test compound). It is filed as functional. A digest of the protocol: as §1
Test [8] relates to Dopamine receptor. Kind of test: Compound was tested for inhibition of [3H]spiroperidol (0.5 nM) binding to dopamine receptor from rat striatal membrane; Insoluble.
The species named for test [9] is Rattus norvegicus. Kind of test: Compound was tested for the antagonistic activity against amphetamine-induced stereotypy in rat. It is filed as functional. An outline of the steps:
as §1

For test [10], the system named is Mus musculus. As to the kind of experiment: Compound was tested for the anticholinergic activity against tetrabenazine-treated mice; activity expressed as the pupil size at the dose of 10 mg/kg sc. In kind it is functional. The note with it: route subcutaneous. A digest of the protocol:
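Mice in groups of five dosed sc, then given tetrabenazine 32 mg/kg ip 1 h later. Pupils measured 30 min afterward under a binocular microscope, with reticle readings converted to mm. Reported as mean ± SD pupil size. Vehicle-pretreated tetrabenazine groups served as controls.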

Test [11] relates to Rattus norvegicus. Kind of test: Compound was tested for the antagonistic activity against amphetamine-induced stereotypy in rats; (5 mg/kg administered ip 5 after the test compound). In kind it is functional. A digest of the protocol:
as §1

[12] abbreviates: Rattus norvegicus, ip, 1 h, read-out: ED50.
Where [13] appears, read: Rattus norvegicus, ip, 24 h, read-out: ED50.
[14] abbreviates: Rattus norvegicus, ip, 5 h, read-out: ED50.

Molecules are shown by their SMILES.

As a reminder, the ED50 is the dose that gives a 50% effect, or the effect in half of the subjects. As a reminder, the IC50 is the concentration at which inhibition is half-maximal. In the case of `Fc1ccc(N2c3ccc(F)cc3[C@H]3CNCC[C@@H]32)cc1`, the ED50 is 0.36 mg/kg in the test on Rattus norvegicus [1] (setting [12]), more than 10 mg/kg in the test with Rattus norvegicus [3] (setting [13]) and 0.45 mg/kg in the test on Rattus norvegicus [4] (setting [14]). On Dopamine receptor [2], the IC50 is 6.7 nM.

As to `O=C(CCCN1CCC(O)(c2ccc(Cl)cc2)CC1)c1ccc(F)cc1` [HALOPERIDOL], the figures for the ED50 in the test with Rattus norvegicus [1] (setting [12]), in the test with Rattus norvegicus [3] (setting [13]) and with Rattus norvegicus [4] (setting [14]) were 0.66 mg/kg, more than 10 mg/kg and 0.75 mg/kg, respectively.

`Cl.O=C(CCCN1CCC(N(c2ccc(F)cc2)c2ccc(F)cc2)CC1)c1ccc(F)cc1`: the ED50 with Rattus norvegicus [5] and in the test with Rattus norvegicus [1] (setting [12]) was more than 32 mg/kg in each case. Further, the IC50 at Dopamine receptor [2] amounted to 68 nM.

Turning to `O=C(NCCN1CC[C@H]2[C@H](C1)c1cc(F)ccc1N2c1ccc(F)cc1)C(CO)c1ccccc1` (some centres undefined), the Pupil size with Mus musculus [6] came out at 0.23 mm. The ED50 in the test with Rattus norvegicus [5] was 32 mg/kg; with Rattus norvegicus [1] (setting [12]) it was 2.8 mg/kg; in the test with Rattus norvegicus [7], 0.89 mg/kg. At Dopamine receptor [2], the IC50 came to 35 nM.

Consider `I.O=C(CCCN1CC[C@H]2[C@H](C1)c1cc(F)ccc1N2c1ccc(F)cc1)N(c1ccccc1)C1CCCCC1`, for which the figures for the ED50 in the test on Rattus norvegicus [5], in the test with Rattus norvegicus [1] (setting [12]) and in the test with Rattus norvegicus [7] were less than 32 mg/kg, more than 32 mg/kg and 1 mg/kg, respectively. Besides, the IC50 entry in the test with Dopamine receptor [8] is “Insoluble”.

Consider `Cl.O=C(NCCCCCCN1CCC2C(C1)c1cc(F)ccc1N2c1ccc(F)cc1)c1ccccc1` (centres undefined), for which, on Dopamine receptor [2], the IC50 was found to be 13 nM. The compound further gave an ED50 in the test filed under Rattus norvegicus [9] of 0.1 mg/kg.

Regarding `Cl.O=C1CNC(=O)N1CCCCCCN1CCc2c(n(-c3ccc(F)cc3)c3ccc(F)cc23)C1`, the ED50 with Rattus norvegicus [5] is more than 10 mg/kg; with Rattus norvegicus [1] (setting [12]) it was 1 mg/kg; with Rattus norvegicus [7], 0.75 mg/kg. Moreover, on Dopamine receptor [2], the IC50 was 5.8 nM.

As to `Cl.O=C(O)CCCN1CCc2c(c3cc(F)ccc3n2-c2ccc(F)cc2)C1`, the IC50 on Dopamine receptor [2] is recorded as more than 320 nM.

In turn, `CN1CCc2c(c3cc(F)ccc3n2-c2ccc(F)cc2)C1.Cl` returned an ED50 in the test filed under Rattus norvegicus [9] of more than 1 mg/kg.

In the case of `Cl.O=C1CNC(=O)N1CCCCN1CC[C@@H]2c3cc(F)ccc3N(c3ccc(F)cc3)[C@H]2C1`, the ED50 was 0.18 mg/kg in the test on Rattus norvegicus [5], 0.057 mg/kg in the test on Rattus norvegicus [1] (setting [12]) and 0.018 mg/kg in the test on Rattus norvegicus [7]. On Dopamine receptor [2], this compound yielded an IC50 of 12 nM.

Take `O[C@H](CCCN1CC[C@H]2[C@H](C1)c1cc(F)ccc1N2c1ccc(F)cc1)c1ccc(F)cc1` (stereo in doubt; 2b): the ED50 is more than 10 mg/kg in the test on Rattus norvegicus [1], more than 10 mg/kg in the test with Rattus norvegicus [3] and 5.7 mg/kg in the test with Rattus norvegicus [4]. On Dopamine receptor [2], this compound had an IC50 of 350 nM.

Turning to `Cl.OC(CCCN1CCC(N(c2ccc(F)cc2)c2ccc(F)cc2)CC1)c1ccc(F)cc1` (centres undefined), on Dopamine receptor [2], the IC50 was determined as 1000 nM.

Consider `Cl.O=C(Nc1ccccc1)OCCN1CC[C@H]2[C@H](C1)c1cc(F)ccc1N2c1ccc(F)cc1`, for which the ED50 came out at 2.3 mg/kg in the test with Rattus norvegicus [5], 0.57 mg/kg in the test with Rattus norvegicus [1] (setting [12]) and 0.45 mg/kg with Rattus norvegicus [7]. Also, on Dopamine receptor [2], the IC50 is 45 nM.

For `OC1(c2ccc(Cl)c(C(F)(F)F)c2)CCN(CCCC(c2ccc(F)cc2)c2ccc(F)cc2)CC1` [PENFLURIDOL], the ED50 is approximately 32 mg/kg in the test with Rattus norvegicus [1] (setting [12]), 3.9 mg/kg in the test with Rattus norvegicus [3] (setting [13]) and 2.4 mg/kg in the test on Rattus norvegicus [4] (setting [14]). The compound also yielded an IC50 at Dopamine receptor [2] of 62 nM.

In the test with Mus musculus [10], `CNCCCN1c2ccccc2CCc2ccccc21.Cl` [DESIPRAMINE HYDROCHLORIDE] displayed a Pupil size of 0.66 mm.

In the test on Mus musculus [6], `Cl.O=C(CCCN1CC[C@H]2[C@H](C1)c1cc(F)ccc1N2c1ccc(F)cc1)Nc1ccccc1` registered a Pupil size of 0.28 mm. The ED50 was determined as 1.8 mg/kg in the test on Rattus norvegicus [5], 0.45 mg/kg in the test on Rattus norvegicus [1] (setting [12]) and 0.18 mg/kg in the test on Rattus norvegicus [11]. Further, the IC50 on Dopamine receptor [2] was 19 nM.

Regarding `Cl.O=C1CNC(=O)N1CCCCCN1CC[C@@H]2c3cc(F)ccc3N(c3ccc(F)cc3)[C@H]2C1`, the ED50 in the test on Rattus norvegicus [5] turned out to be 0.05 mg/kg; in the test with Rattus norvegicus [1] (setting [12]), 0.04 mg/kg; with Rattus norvegicus [7], 0.02 mg/kg. In addition, at Dopamine receptor [2], the IC50 amounted to 6 nM.

In the case of `Cl.O=C(O)CCCN1CCC2C(C1)c1cc(F)ccc1N2c1ccc(F)cc1` (centres undefined), the IC50 at Dopamine receptor [2] was determined as 140 nM. In the test listed under Rattus norvegicus [9], this compound yielded an ED50 of 0.36 mg/kg.

For `Fc1ccc(N2c3ccc(F)cc3[C@H]3CN(CCn4c5ccccc5c5ccccc54)CC[C@@H]32)cc1`, the ED50 in the test with Rattus norvegicus [1] (setting [12]) and with Rattus norvegicus [7] was more than 32 mg/kg in each case. Besides, the IC50 result in the test with Dopamine receptor [8] was “Insoluble”.
